# Runt-CBFb FRET = blocks binding of human RUNX1 Runt domain to CBFb | AID 1496 | 220,000 compounds, 0.46% hits | inhibition, % at 20 µM | Cerulean-Runt/Venus-CBFb FRET ratio 530/480, 1 h | Q01196+Q13951;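 active = inhibition over about 50% at 20 µM in the single-dose screen, limit read from the data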;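 note: 0% = DMSO wells and 100% = excess unlabeled CBFb competitor control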
#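 Reagent – Venus-CBFb binding partner, 100 nM · Assay system – Cerulean-tagged RUNX1 Runt domain (FRET donor) fusion protein · Input – 100 nM per protein · Incubation – two 1 h room-temperature incubations shielded from light · Measured by – FRET fluorescence · Medium – Tris buffer pH 7.5 with salts and BSA · Benchmarks – unlabeled CBFb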
# MEX-5 binding = C. elegans MEX-5 TCR-2 RNA binding activity; activity score (negative = inhibition of binding), % at 10 µM; Q9XUB2; 300,000 compounds, 0.38% hits; MEX-5/FITC-TCR2 RNA binding, fluorescence polarization; active compounds read low;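 active = inhibition past about -25% in most replicates, and total fluorescence under double the plate's negative control median, limit read from the data; inconclusive = replicates evenly split on the limit, or fluorescence at least double controls; inactive = too little inhibition in most replicates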;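 note: 0% = DMSO and -100% = 5 µM competing unlabeled TCR2 RNA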
# Target sequence (Q9XUB2 whole entry, looked up): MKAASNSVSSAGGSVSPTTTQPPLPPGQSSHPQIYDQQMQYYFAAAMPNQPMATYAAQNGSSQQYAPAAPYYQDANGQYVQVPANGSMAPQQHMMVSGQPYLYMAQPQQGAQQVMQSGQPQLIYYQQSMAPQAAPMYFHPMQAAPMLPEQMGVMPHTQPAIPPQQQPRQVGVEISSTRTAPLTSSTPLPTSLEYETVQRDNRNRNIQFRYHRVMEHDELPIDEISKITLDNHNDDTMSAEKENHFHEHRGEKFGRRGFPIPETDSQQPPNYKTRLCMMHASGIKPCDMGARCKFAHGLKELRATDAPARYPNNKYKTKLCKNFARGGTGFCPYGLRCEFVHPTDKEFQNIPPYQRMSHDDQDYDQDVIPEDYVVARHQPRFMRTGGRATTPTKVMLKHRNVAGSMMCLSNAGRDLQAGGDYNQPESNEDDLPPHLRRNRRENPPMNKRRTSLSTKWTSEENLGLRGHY
# Runt-SMMHC FRET = Runt domain-CBFb-SMMHC interaction inhibition | Q01196+Q13951 | Cerulean-Runt/Venus-CBFb-SMMHC FRET ratio 530/480, 1 h | inhibition, % at 20 µM | 220,000 compounds, 0.74% hits;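 active = mean inhibition across duplicate retests at 20 µM reaching about 50%, limit read from the data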;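 note: 0% = DMSO wells and 100% = wells with excess untagged CBFb-SMMHC; inhibitors lower the FRET ratio by blocking Runt binding to CBFb-SMMHC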
# RanGTP-Imp inh = disruptors of Ran-importin-beta complex formation – biochemical, FRET, CFP-Ran, YFP-importin-beta, homogeneous, primary screen; cell-free CFP-Ran/YFP-importin-beta FRET ratio; inhibition, % (test concentration not listed); 300,000 compounds, 1.1% hits; AID 2216;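 active = more than half of the replicate wells show a fall in the fluorescence ratio signal beyond about 16%, limit read from the data, passing the limit was not always enough; inconclusive = exactly half of the replicate wells pass the set limit; inactive = fewer than half of replicates pass the limit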;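 note: 0% = DMSO wells and 100% = Ran loaded with GDP instead of GTP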
# proKLK7 act = proKLK7 (human) activation, primary screen. activation, % at 7 µM. purified proKLK7, EDANS-DABCYL substrate fluorescence; 100% is mature enzyme control, 0% vehicle. P49862. 370,000 compounds, 0.9% hits;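 active = activation above the mean of all tested compounds plus 3 SD, computed per campaign excluding outliers beyond control limits, cut at about 13% in these data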
# Target sequence (P49862 whole entry, looked up): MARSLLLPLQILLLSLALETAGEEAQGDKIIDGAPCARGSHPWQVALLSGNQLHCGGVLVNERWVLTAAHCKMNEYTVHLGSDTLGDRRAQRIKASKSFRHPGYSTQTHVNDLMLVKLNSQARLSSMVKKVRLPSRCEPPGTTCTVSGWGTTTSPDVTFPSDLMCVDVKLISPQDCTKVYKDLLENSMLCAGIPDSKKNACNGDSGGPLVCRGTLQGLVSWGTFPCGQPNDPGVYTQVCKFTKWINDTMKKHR
# KLK7 act conf = proKLK7 activation, confirmation; shares compounds with proKLK7 act; purified proKLK7, EDANS-DABCYL substrate fluorescence; scaled: vehicle 0, mature enzyme 100; activation, % at 7 µM; 3,200 compounds, 68% hits; AID 686949;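 active = activation, as change over the incubation, above the mean of all tested compounds plus 3 SD, cut at about 13% in these data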
# EDANS interfere = fluorescence interference counter-screen for KLK7 activators | shares compounds with proKLK7 act | EDANS-DABCYL substrate fluorescence interference, no enzyme, 4 h; solvent 0%, active enzyme control 100% | activation, % at 7 µM | 3,200 compounds, 80% hits | AID 686952;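 active = activation above the all-compound mean plus 3 SD, ignoring values outside control-based bounds, cut at about 4.8% in these data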;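 note: value is the 4 h activation minus the activation read at time zero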
# EDANS interf = EDANS fluorescence interference in dose response, no enzyme | AID 720493 | EC50, µM | 250 compounds, 20% hits | EDANS-DABCYL peptide fluorescence interference | shares compounds with proKLK7 act;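 active = compounds that raise the fluorescence signal in this interference counterscreen, with EC50 at or below 10 µM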;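 note: intact quenched peptide substrate alone read at 355 nm excitation and 520 nm emission; signal is fluorescence gain from T0 to T4 after four hours at room temperature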
# The depositor's hits bear a star; ? = inconclusive; . = no result given. A selection: hits, their analogues and other compounds. The true share with any hit is near 2.1%.
SMILES,Runt-CBFb FRET,MEX-5 binding,Runt-SMMHC FRET,RanGTP-Imp inh,proKLK7 act,KLK7 act conf,EDANS interfere,others
Cc1ccc(C2Nc3ccccc3C(=O)N2CCCN2CCOCC2)cc1 (centres undefined),0.9,2.0,-0.6,0.9,23.5*,1.4,1.6,
Cc1cccc2cc3c(N)c(C(=O)Nc4ccc(N5CCOCC5)cc4)sc3nc12,-0.9,?,-16.5,-7.3,0.2,.,.,
CC(C)N1CC=C2C(C#N)=C(N)C(C#N)(C#N)C(c3ccccc3)C2C1 (centres undefined),74.5*,?,62.6*,70.6*,16.0*,29.1*,27.9*,
O=C1CC(O)(C(F)(F)F)Oc2c1ccc1ccccc21 (centres undefined),-0.2,2.5,-2.5,-2.7,53.5*,4.5,5.3*,
Cc1oc2c(CN3CCCCC3)c(O)ccc2c(=O)c1-c1ccc(Br)cc1,.,-1.8,.,-2.0,25.3*,20.7*,17.4*,EDANS interf=>69.5
CC1=CC(=O)Nc2ccccc2S1,.,.,.,.,-0.2,.,.,
CCCN1CCN(CCCNC(=O)c2cc3c(=O)[nH]c4ccc(C)cc4c3s2)CC1,2.0,2.8,2.4,-2.7,21.4*,-16.5,-14.3,
COC(=O)c1c(-c2ccc(OC)cc2)sc2ccc(N3CCOCC3)cc12,.,.,.,.,-2.7,.,.,
COc1ccc(S(=O)(=O)NCC2(N3CCOCC3)CCCCC2)cc1OC,.,.,.,.,0.4,.,.,
Cc1oc2c(C)c(O)ccc2c(=O)c1N1C(=O)c2ccccc2C1=O,-3.1,1.1,0.9,1.6,68.8*,99.3*,103.4*,
CN1C(=O)N(C)C2C1NC(=O)N2C (centres undefined),-1.8,-2.5,2.0,5.4,0.7,.,.,
Cc1nc(C(F)(F)F)ccc1C(=O)N1CCC(C)(C(=O)NS(=O)(=O)C2CC2)C1 (centres undefined),.,.,.,.,0.3,.,.,
Cc1ccc2c(c1)C(=O)N1c3cc(C)c(C)cc3NC(=O)C1C(=O)N2 (centres undefined),.,.,.,.,1.6,.,.,
OCCCCc1nccc2c1[nH]c1ccccc12,3.1,0.3,-0.9,-2.4,35.5*,29.3*,37.0*,
C=CCc1cccc(C=NNC(=O)c2ccco2)c1O,.,.,.,.,-15.6,.,.,
COc1ccc(-c2cc(=O)oc3cc(OC(=O)C4CCCCC4)c(Cl)cc23)cc1,66.6*,-1.3,58.5*,20.7*,63.5*,63.8*,37.3*,EDANS interf=>69.5
CCNC(=S)Nc1ccc2c(c1)c(=O)n(C)n2Cc1cccc(C(F)(F)F)c1,.,.,.,.,19.6*,-7.2,-5.6,
CCOC(=O)N1CCc2[nH]c3ccc(C)cc3c2C1,-89.0,-6.2,-96.1,-0.1,16.6*,22.8*,23.5*,
CCOC(=O)c1oc2cc(O)cc(C)c2c1C,.,.,.,.,-20.2,.,.,
COC(=O)C1=CN(C)C=C(C(=O)OC)C1c1ccsc1,107.8*,-0.3,61.3*,33.2*,33.3*,15.9*,23.8*,
CCOC(=O)Cc1c(C)c2ccc(N(CC)CC)cc2oc1=O,9.9,-0.3,46.5,130.5*,75.7*,-6.5,-25.6,
O=C(NCc1ccco1)c1cc2ccc(O)cc2oc1=O,17.9,-4.1,58.5*,158.0*,48.5*,57.8*,70.6*,
COc1ccc(S(=O)(=O)N2CCOCC2)cc1NC(=O)CCCSc1ccccc1,.,.,.,.,0.3,.,.,
Cc1ccc(-c2ccccc2)n1-c1ccc(C(=O)O)cc1,3.7,-3.3,6.7,-0.7,0.6,.,.,
Cc1cccc(-c2cccc3c4c([nH]c23)[C@@H]2C[C@H](N(C)C(=O)Nc3ccccc3)[C@H]([C@H](C)O)C(=O)N2CC4)c1,.,.,.,.,-0.5,.,.,
SMILES,Runt-CBFb FRET,MEX-5 binding,Runt-SMMHC FRET,RanGTP-Imp inh,proKLK7 act,KLK7 act conf,EDANS interfere,others
COc1cccc(CNC(=S)Nc2ccc3c(c2)c(=O)n(C)n3Cc2csc(C)n2)c1,.,.,.,.,15.2*,-1.6,1.6,
COc1ccc(Cn2cc(CN3CC=CS3(=O)=O)nn2)cc1,.,.,.,.,0.2,.,.,
CCCOc1nc2ccccc2cc1/C=C/C(=O)O,4.3,-1.2,8.4,4.4,16.9*,7.7,10.7*,
COC(=O)c1cc2c(c3c4cc(C)ccc4n(S(=O)(=O)c4ccc(C)cc4)c13)C(=O)N(Cc1ccc(N(C)C)cc1)C2,.,.,.,.,-0.8,.,.,
NNC(=O)c1ccc(CSc2cccc3cccnc23)cc1,1.2,-0.5,-1.4,-1.0,12.7*,4.4,-1.1,
CCOc1ccc(NC(=O)CSc2nc3cc(C(=O)NCC4CCCO4)ccc3c(=O)n2CC2CCCO2)cc1 (centres undefined),.,.,.,.,-0.1,.,.,
COc1ccc(-c2ccc(-c3noc(-c4ccc(OC)c(OC)c4)n3)c(OC)n2)cc1,2.7,.,4.2,.,-1.6,.,.,
Cc1cc(N=Cc2c(O)n(-c3ccc(C)c(C)c3)c(=O)c3ccccc23)no1,7.9,.,17.0,.,1.7,.,.,
Cc1ccccc1-c1c(C)oc2cc(O)ccc2c1=O,-2.0,-0.6,2.2,1.7,57.6*,71.4*,74.5*,
N#CCn1cc(/C=N/NC(=O)c2cc3c(ccc4ccccc43)o2)c2ccccc21,-25.9,9.1,-35.4,2.1,35.5*,-35.7,-2.6,
CC(C)C[C@@H](CO)NS(=O)(=O)c1cc(Cl)ccc1F,.,.,.,.,-1.1,.,.,
Cc1cccc(NC(=O)NN(C(=O)c2ccccc2Cl)C(C)(C)C)c1,.,.,.,.,0.6,.,.,
COCCCNC(=O)c1c(N)n(-c2ccc3c(c2)OCO3)c2nc3ccccc3nc12,0.8,-0.2,9.1,5.4,1.4,.,.,
CN(C)c1ccccc1-c1cc(NC=O)c2ncc(-c3cccc(C(F)(F)F)c3)n2c1,.,.,.,.,107.0*,177.7*,144.0*,
O=C1NC(c2ccc(Br)cc2)Nc2ccccc21 (centres undefined),.,1.7,.,-4.8,13.6*,20.6*,15.1*,EDANS interf=>69.5
CCCC1NC(C(=O)O)Cc2c1[nH]c1ccccc21 (centres undefined),.,-8.5,.,10.6,13.1*,8.2,7.6*,
Cc1cc(=O)n2c3c(c4c(cc13)c(CN(C)C)cc(=O)n4C)OC2,.,.,.,.,29.9*,14.9*,17.1*,
Cc1nn(-c2ccccc2)c2sc(C(=O)OC3CCOC3=O)cc12 (centres undefined),-8.1,0.4,0.8,1.4,20.4*,10.9,13.4*,
O=C(NC1CCCCCC1)c1ccc2nc3cc(Cl)ccc3c(=O)n2c1,6.8,-2.9,0.4,12.0,-1.4,.,.,
CC1(C)Oc2cc3oc(=O)ccc3c3c2C2C1CCC(C)(O3)C2O (centres undefined),.,.,.,.,15.8*,24.1*,30.5*,

# Source: PubChem (several laboratories)
